Experimental data published in ChEMBL document CHEMBL1153844, “Synthesis, crystal structure and anti-inflammatory properties of curcumin analogues” (2009).
The source made the active and inactive calls. The calls are words filed in the database; no cut-off is given here.

Columns and labels:
[1] = test system: J774.A1; experiment: Enhancement of LPS-induced TNFalpha production in mouse J774A1 cells at 10 uM preincubated for 3 hrs before LPS challenge measured after 21 hrs by ELISA; assay type: functional, cell-based
Outline: (§1)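 J774A.1 mouse macrophage-like cells were plated overnight in DMEM with 10% FBS and penicillin/streptomycin at 1.2 × 10⁶/plate, 37 °C, 5% CO₂. They were pretreated 3 h with compound or vehicle, then given LPS for 21 h. TNF-α or IL-6 in the medium was measured by ELISA and normalized to total protein of the lysed cell pellet. Values are percent of LPS control, from three independent experiments (mean ± S.E.).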

[2] = test system: J774.A1; experiment: Enhancement of LPS-induced IL6 production in mouse J774A1 cells at 10 uM preincubated for 3 hrs before LPS challenge measured after 21 hrs by ELISA; assay type: functional, cell-based; outline: as §1
[3] = test system: J774.A1; experiment: Antiinflammatory activity in mouse J774A1 cells assessed as inhibition of LPS-induced TNFalpha production at 10 uM preincubated for 3 hrs before LPS challenge measured after 21 hrs by ELISA relative to control; assay type: functional; outline: as §1
[4] = test system: J774.A1; experiment: Antiinflammatory activity in mouse J774A1 cells assessed as inhibition of LPS-induced IL6 production at 10 uM preincubated for 3 hrs before LPS challenge measured after 21 hrs by ELISA relative to control; assay type: functional; outline: as §1
[5] = test system: J774.A1; experiment: Antiinflammatory activity in mouse J774A1 cells assessed as inhibition of LPS-induced TNFalpha production at 10 uM preincubated for 3 hrs before LPS challenge measured after 21 hrs by ELISA; assay type: functional, cell-based; outline: as §1
[6] = test system: J774.A1; experiment: Antiinflammatory activity in mouse J774A1 cells assessed as inhibition of LPS-induced IL6 production at 10 uM preincubated for 3 hrs before LPS challenge measured after 21 hrs by ELISA; assay type: functional, cell-based; outline: as §1

| SMILES | Activity [5] | Activity [6] | also measured |
| --- | --- | --- | --- |
| O=C(/C=C/c1ccc(O)cc1)/C=C/c1ccc(O)cc1 |  |  | Activity [1]: Active; Activity [2]: Active |
| O=C1/C(=C/c2ccc(F)cc2)CCC/C1=C\c1ccc(F)cc1 |  |  | inhibition at 10 µM [3]: 65.3%; inhibition at 10 µM [4]: 54.8% |
| O=C1/C(=C/c2ccc(O)cc2)CCC/C1=C\c1ccc(O)cc1 | Active | Active |  |
| COc1cc(/C=C2\CC/C(=C\c3ccc(O)c(OC)c3)C2=O)ccc1O | Active | Active |  |
| COc1cc(/C=C/C(=O)/C=C/c2ccc(O)c(OC)c2)ccc1O | Active | Active |  |
| COc1cc(/C=C2\CCC/C(=C\c3ccc(O)c(OC)c3)C2=O)ccc1O | Active | Active |  |
